An excerpt weighted towards active compounds, which were near 2.6% of everything screened.
SENP8 block-1: SENP8 protease inhibitors, primary screen, biochemical, luminescence. Sentrin-specific protease 8 (Homo sapiens), Q96LD8. purified SENP8, Z-RLRGG-aminoluciferin cleavage. inhibition, % at 10 µM. actives 1.2% (n = 330,000); in the data active = inhibition above about 50%
SENP8 block-2: human SENP8 protease inhibitors, primary screen, biochemical, fluorescence, Nedd8 protein substrate, uHTS; inhibition, % at 20 µM; AID 602440, 2012; actives 0.64% (n = 360,000); recombinant SENP8; Sentrin-specific protease 8 (Homo sapiens), Q96LD8; in the data active = inhibition mostly above about 40%, no sharp cut-off; inactive = mostly below about 27%
Platelet DG rel: inhibitors of platelet dense granule secretion, primary screen, cell-based, MLPCN, human platelets; inhibition, %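 (compounds screened at 7.5 µM in platelet-rich plasma)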; actives 0.22% (n = 300,000); human platelet-rich plasma, SFLLRN dense granule ATP release, luminescence;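 active = mean replicate score, as percent of positive control, at or above 50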
SENP7 inh: SENP7 protease inhibitors, primary screen, biochemical, luminescence, uHTS; recombinant SENP7, Z-RLRGG-aminoluciferin luminescence, 40 min; inhibition, % at 5 µM; actives 1.5% (n = 330,000); AID 434973, 2010;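 active = inhibition above about 50% at the single test dose, limit read from the data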;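 note: plate controls were DMSO with enzyme for no effect and no enzyme buffer wells for full effect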
SENP6 inh: SENP6 protease inhibitors, primary screen, biochemical, luminescence, uHTS. Sentrin-specific protease 6 (Homo sapiens), Q9GZR1. Recombinant SENP6 catalytic domain, aminoluciferin luminescence. inhibition, % at 10 µM. actives 1.8% (n = 330,000). AID 2599, 2010;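 active = inhibition above about 50% at the single tested dose, limit read from the data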;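 note: plate controls were DMSO wells with enzyme for no effect and DMSO wells lacking enzyme for full effect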
Target sequence (Q9GZR1 628-1112 limits assumed): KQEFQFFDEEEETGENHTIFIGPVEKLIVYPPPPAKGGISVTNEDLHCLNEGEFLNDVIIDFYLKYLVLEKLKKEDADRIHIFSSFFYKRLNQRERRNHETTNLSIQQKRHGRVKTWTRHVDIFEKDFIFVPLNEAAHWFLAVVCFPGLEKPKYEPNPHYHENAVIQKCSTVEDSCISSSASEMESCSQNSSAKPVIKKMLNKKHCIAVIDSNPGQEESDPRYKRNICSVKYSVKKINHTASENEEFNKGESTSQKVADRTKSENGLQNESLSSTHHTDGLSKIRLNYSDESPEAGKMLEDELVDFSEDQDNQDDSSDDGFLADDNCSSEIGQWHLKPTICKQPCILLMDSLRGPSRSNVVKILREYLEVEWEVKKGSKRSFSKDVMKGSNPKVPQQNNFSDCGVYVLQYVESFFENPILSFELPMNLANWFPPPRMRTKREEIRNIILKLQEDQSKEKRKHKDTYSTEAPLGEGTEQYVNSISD
SENP1 inh: human SENP1 catalytic domain inhibitors, primary screen, biochemical, FRET, uHTS. actives 0.21% (n = 360,000). recombinant SENP1 catalytic domain, CyPet-SUMO1-YPet FRET cleavage. Sentrin-specific protease 1 (Homo sapiens), Q9P0U3. AID 624204, 2012. inhibition, % at 10 µM;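 active = inhibition at least 30% at 10 µM, raw YFP signal under a set limit, fluorescence ratio 0.5 to 1.5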;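 note: 0% = enzyme with DMSO and 100% = no enzyme wells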
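material = recombinant human SENP1 catalytic domain, His6-tagged | quantity = 20 pM enzyme | reagent = 25 nM SUMO1 FRET substrate | compound dosing = 10 µM single point, 0.5% DMSO | timing = 50 min enzyme reaction, room temperature, light-protected | detection = FRET, CFP and YFP emission | control set = no-enzyme low, enzyme-DMSO high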
SENP8 conf: SENP8 protease inhibitors, retest, confirmation, biochemical, luminescence, single concentration | shares compounds with SENP7 inh | Recombinant SENP8, Z-RLRGG-aminoluciferin luminescence, 60 min | inhibition, % at 12.5 µM | actives 40% (n = 6,200);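 active = mean inhibition across replicates above about 50%, limit read from the data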
SENP6 conf: SENP6 protease inhibitors, confirmation, biochemical, luminescence, single concentration; recombinant SENP6, Z-RLRGG-aminoluciferin luminescence; inhibition, % at 12.5 µM; actives 58% (n = 6,200); shares compounds with SENP7 inh
SENP7 conf: SENP7 protease inhibitors, retest, confirmation, biochemical, luminescence, single concentration | inhibition, % at 12.5 µM | actives 69% (n = 6,200) | shares compounds with SENP7 inh | recombinant SENP7, Z-RLRGG-aminoluciferin luminescence, 40 min
Casp3 SENP sel: caspase-3 protease inhibitors, confirmation, selectivity assay for SENP inhibitor project, biochemical, single concentration. inhibition, % at 12.5 µM. AID 488918, 2010. shares compounds with SENP7 inh. actives 60% (n = 6,200). purified caspase-3, Z-DEVD-aminoluciferin luminescence, 60 min;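 active = mean inhibition above about 50%, limit read from the data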;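 note: plate controls were enzyme with DMSO for no effect and wells without caspase-3 for full effect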
SENP luc ctr: counter-screen for SENP inhibitors: luminescence interference. Pre-incubated SENP8/Z-RLRGG-aminoluciferin, luciferase luminescence interference. shares compounds with SENP7 inh. inhibition, % at 12.5 µM. actives 39% (n = 6,200);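 active = mean inhibition above about 50% when retested at one dose, limit read from the data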;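 note: plate controls were DMSO wells with completed reaction for no effect and substrate without enzyme for full effect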
Starred values were filed as active, the others as inactive; x = no result shown.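 Rule for the calls, unless noted: active = mean inhibition above about 50% in the one-dose retest (limit read from the data); inactive = the rest.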

SMILES	SENP8 block-1	SENP8 block-2	Platelet DG rel	SENP7 inh	SENP6 inh	SENP1 inh	SENP8 conf	SENP6 conf	SENP7 conf	Casp3 SENP sel	SENP luc ctr
Fc1ccc(-n2nnc(-c3ccccc3Cl)n2)cc1	-3.2	-0.9	10.4	1.8	1.0	-3.4	x	x	x	x	x
O=C(Nc1cccc(-c2ccc(N3CCOCC3)nn2)c1)c1ccccc1	5.1	-18.5	0.0	26.0	26.8	0.3	x	x	x	x	x
CCOc1ccc(-c2ccc(SCC(=O)Nc3nnc(CC)s3)nn2)cc1	11.0	13.1	x	2.4	8.1	-2.8	x	x	x	x	x
O=C(CNc1ccc(Br)cc1)c1ccccc1	47.9	19.3	-0.2	32.1	71.4*	0.4	9.1	13.9	20.7	21.3	12.5
COc1ccc(-c2ccc(NC(=O)c3ccco3)cc2)nn1	90.3*	-37.8	39.6	93.8*	90.6*	-1.8	89.9*	89.6*	98.8*	96.2*	68.0*
C(=N\Nc1nc2ccccc2s1)/c1cccs1	89.3*	-43.8	-0.8	92.8*	95.2*	0.2	36.8	87.5*	99.7*	71.3*	81.5*
CN1C(=S)SC(N(O)C(=O)Nc2ccccc2)C1(C)C (stereo not given)	5.0	16.6	7.0	4.3	7.6	1.1	x	x	x	x	x
C/C(=N\NC(=O)c1ccc(Br)cc1)c1ccccc1	37.7	19.6	16.2	36.2	70.2*	-0.1	24.1	55.3*	35.8	48.2	20.9
CCOc1ccc(C(=O)O/N=C(\N)c2ccccn2)cc1OCC	-13.5	2.7	17.7	21.4	-19.3	-0.5	x	x	x	x	x
CCc1nnc(NC(=O)CSc2nnc(-c3ccco3)n2CCOC)s1	-4.2	7.9	6.6	2.2	-17.7	2.1	x	x	x	x	x
CCOc1cc(S(=O)(=O)NCc2ccccc2)ccc1F	6.8	15.3	-5.4	13.1	-4.4	-2.3	x	x	x	x	x
O=C(Nc1ccc(-c2cnco2)cc1)c1ccccc1	-2.1	17.5	-6.8	13.0	14.7	0.1	x	x	x	x	x
C/C(=N\NC(=O)c1ccoc1C)c1ccccc1	51.0*	20.3	34.3	69.4*	72.7*	2.6	11.2	59.5*	87.3*	84.4*	49.8
CN=C1S/C(=C\c2ccc(SC)cc2)C(=O)N1C	62.2*	-146.7	2.2	62.4*	70.0*	-4.1	69.1*	67.1*	84.3*	64.6*	46.7
c1cc2nnnn2nc1N1CCCCC1	4.7	4.8	11.4	58.3*	0.8	2.4	8.1	6.1	-2.7	-6.4	-7.5
CC(=O)Nc1ccc(Oc2cc(N)cc([N+](=O)[O-])c2)cc1	3.3	14.2	1.1	3.1	0.0	3.1	x	x	x	x	x
CCCC(=O)Nc1cccc(-c2nc3cc(C)c(C)cc3o2)c1	23.0	-398.3	x	90.7*	35.1	-2.6	24.6	23.4	27.8	37.2	53.8*

Bioassay records deposited in PubChem BioAssay by several laboratories.
